In PMC6057476 (ACS chemical biology, 2018):

What was measured:
Assay type in all cases: cell-based
[1] = tested on: transcriptome of MCF-7 cells; assay: RNA-Seq global gene expression; conditions: MCF-7, RNA-Seq; 10 nM E2 + 1 μM 4OHT or 15 μM R4K1
MCF-7 cells = assay: Proliferation assay; conditions: 10 nM estradiol, 24 hours
In short: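 MCF-7 cells in charcoal-dextran-stripped 5% FBS were given vehicle or 15 μM test compound, with or without 10 nM estradiol, starting on day 3. Cells were counted 24 h later by brightfield imaging cytometry. Fold change was taken versus vehicle control over three independent experiments, with error bars as SD.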

[2] = tested on: ER-regulated genes PTGES, PR, PS2, EGR3, IGFBP4 in MCF-7 cells; assay: RT-qPCR of ER-regulated native genes, MCF-7; conditions: 10 nM E2, 2 hrs
In short: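 MCF-7 cells in charcoal-dextran-stripped 5% FBS were pretreated with test compound (15 μM, 24 h), 4-hydroxytamoxifen (1 μM, 2 h) or DMSO, then with 10 nM 17β-estradiol for 2 h. Total RNA was assayed by RT-qPCR, normalised to 36B4 and converted to fold change versus DMSO vehicle by ΔΔCt. Error bars are SD.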

SMILES | reversal of E2-regulated genes of cluster 2 (226 genes) [1] | reversal of E2-regulated genes of cluster 3 (87 genes) [1] | proliferation of MCF-7 cells, estradiol (MCF-7 cells) | expression of five ER-regulated genes, estradiol [2]
CC/C(=C(\c1ccc(O)cc1)c1ccc(OCCN(C)C)cc1)c1ccccc1 [4OHT, 4-hydroxytamoxifen] | reversed fully | reversed fully |  | 
C[C@]12CC[C@@H]3c4ccc(O)cc4CC[C@H]3[C@@H]1CC[C@@H]2O [Estradiol, 17β-estradiol] |  |  | stimulated proliferation | induced expression of each of the five genes
